The entries come from a sample that favours hits as a whole.
UPR CHOP act – apoptotic UPR (CHOP) activation. CHO-CHOP luciferase reporter, luminescence; percent of tunicamycin response over DMSO baseline. activation, % at 10 µM. 330,000 tested, 0.34% active. AID 449763;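 active = at 10 µM dose, activation of 40% or more, normalized to positive control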;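 also: 100% = tunicamycin at 10 µg/mL and 0% = DMSO alone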
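Test system: CHO-CHOP cells, stable luciferase reporter of PERK-eIF2a-CHOP signalling | Quantity: 500 CHO-CHOP cells per well | Buffer or medium: F12 plus 10% serum | Compound dosing: 10 µM single point, 0.5% DMSO | Schedule: 6 h compound treatment, 37 °C | Signal: Luciferase luminescence | Control set: Tunicamycin high control, DMSO low control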
XBP1 UPR activ – adaptive UPR (XBP1) activation | AID 463104 | activation, % at 20 µM | CHO-XBP1 luciferase reporter, IRE1-XBP1 UPR activation, luminescence; percent of tunicamycin response, DMSO as zero | 330,000 tested, 0.33% active;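 active = versus positive control, 20 µM dose yields 30% or more activation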;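 also: 100% = tunicamycin at 10 µg/mL and 0% = DMSO only wells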
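Test system: CHO-XBP1 luciferase reporter cells | Buffer or medium: Serum-containing F12 medium, 10% FBS | Schedule: 6 h compound exposure at 37 °C, 5% CO2 | Detection: Steady-Glo luciferase glow luminescence, 10 min after reagent addition | Read-out basis: Activation, % of tunicamycin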
Jurkat NFkB inh – lowers PMA/ionomycin-induced NF-kB signal in Jurkat cells; inhibition, % at 4 µM; AID 435003; PMA/ionomycin-induced NF-kB luciferase reporter, luminescence; 330,000 tested, 0.53% active; in the data active = inhibition above about 50%
CHOP inh – blocks CHOP induction under ER stress | inhibition, % at 10 µM | AID 2732 | 220,000 tested, 3.8% active | CHO-K1 CHOP-promoter luciferase, tunicamycin-induced, 15-18 h;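 active = compounds that reduced the stress-induced luciferase reporter signal by more than about 70% of percent inhibition, limit read from the data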;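 also: 0% = tunicamycin plus vehicle and 100% = wells without tunicamycin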
697 NFkB inh – lowers PMA/ionomycin-induced NF-kB signal in 697 B cells | 330,000 tested, 0.33% active | inhibition, % at 4 µM | AID 435022 | 697 B-cell NF-kB luciferase reporter, 16 h; in the data active = inhibition above about 35%
UPR XBP1 confirm – confirmation of adaptive unfolded protein response (XBP1) activators | shares compounds with XBP1 UPR activ | CHO-XBP1 IRE1-XBP1 luciferase reporter, luminescence | activation, % at 20 µM | 1,000 tested, 63% active | AID 485299;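 active = reporter signal at least 30% of the positive control's activation in two or more of four replicate wells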;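 also: plate controls were DMSO negative control for no effect and tunicamycin 10 µg/mL positive control for full effect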
Starred values were filed as active, the others as inactive; . = no result shown.

SMILES | UPR CHOP act | XBP1 UPR activ | Jurkat NFkB inh | CHOP inh | 697 NFkB inh | UPR XBP1 confirm
COc1ccccc1CCNC(=O)C1CCN(c2nnc(C)c3c(C)n(-c4ccc(C)cc4)nc23)CC1 | 5 | 114* | 48 | . | -6 | 139*
CCOC(=O)c1ccc(NC(=O)Nc2ccc(Cl)cn2)cc1 | 1 | 1 | -1 | -28 | 4 | .
COc1ccc(/C=N/NC(=O)CNC(=O)C2COc3ccccc3O2)cc1OC (configuration not stated) | -1 | 0 | -6 | 8 | -19 | .
COc1ccc(CN(C)C(=O)c2ccccc2Sc2ccccc2C#N)c(OC)c1 | 1 | -6 | -7 | . | -5 | .
Cc1ccc(-c2cc(C(=O)N3CCN(c4ccccc4O)CC3)c3ccccc3n2)o1 | 4 | 38* | -28 | . | -46 | 1
Cc1c(O)ccc(/C=N/Nc2nc(-c3cccnc3)nc3ccccc23)c1O | 9 | 36* | -3 | 24 | -62 | 28
CCN(CC)S(=O)(=O)c1ccc(/C=C/C(=O)OCC(=O)N(C)C)cc1 | -1 | -1 | -5 | 1 | -9 | .
COC(=O)c1sc(-c2ccccc2)cc1NC(=O)c1ccc(OC)cc1 | 0 | 6 | -18 | 46 | -2 | .
Cc1ccc(C)c(CN2C(=O)c3ccccc3S(=O)(=O)c3ccc(C(=O)N4CCN(C)CC4)cc32)c1 | -1 | 0 | -6 | . | 0 | .
O=C(NCC1(c2ccccc2)CCCC1)c1cccc(Br)c1 | -3 | -3 | 8 | -6 | -3 | .
COC(=O)C1=C(C(=O)OC)[C@@H]2N(Cc3ccccc3)c3ccccc3[C@@]23C[C@@H](C(=O)OC)N=C3N1 | 2 | -1 | 8 | -10 | 20 | .
Cc1ccc2nc3c(cc(C#N)c(=N)n3Cc3cccnc3)c(=O)n2c1 | -1 | 0 | 0 | 22 | 1 | .
COc1ccc(-c2cc(C#N)nc(Cl)n2)cc1 | 5 | 30* | 9 | -41 | 24 | 27
CC(C)NC(=O)c1ccc(C(C)C)cc1 | . | . | . | 11 | . | .
CCc1cccc(CC)c1NC(=O)CN1CC(C)SC1=NC1CCCCC1 (configuration not stated) | -3 | -1 | -5 | 61 | -16 | .
CCc1ccc(N(CC(=O)NC)S(C)(=O)=O)cc1 | 2 | -1 | 5 | 14 | 12 | .
CC(C)(C)NC(=O)CSc1nc2ccc(Nc3nc(N4CCOCC4)nc(N4CCOCC4)n3)cc2s1 | -1 | 5 | 2 | 29 | 9 | .
CC(C)c1ccc(/C=C/C(=O)Nc2nc3ccc([N+](=O)[O-])cc3s2)cc1 | 17 | 50* | 7 | 53 | 5 | 32*
COc1ccc(OCC(=O)Nc2ccc3oc(-c4ccncc4)nc3c2)cc1 | 0 | -2 | -21 | 0 | -8 | .
COc1ccc(-c2cc(C(=O)Nc3sc4c(c3C#N)CCCC4)c3ccccc3n2)cc1 | . | . | . | 21 | . | .
CC(C)CCNC(=O)NC(=O)COC(=O)C1CCN(S(=O)(=O)c2ccccc2F)CC1 | -2 | 1 | -10 | -1 | 7 | .
CCOC(=O)c1sc(-c2ccccc2)cc1NC(=O)Nc1ccc([N+](=O)[O-])cc1 | 16 | 199* | 6 | 91* | 22 | 163*
Cc1ccc(NC(=O)CCC(=O)NNC(=S)Nc2ccccc2)c(C)c1 | 0 | -1 | -1 | 8 | -41 | .
C=C(C)[C@@H]1CC[C@]2(C(=O)O)CC[C@]3(C)C(CCC4[C@@]5(C)CC[C@H](O)C(C)(C)C5CC[C@]43C)C12 (some centres not stated) | -2 | 40* | 0 | . | -18 | 6
Cc1ccc(Cn2c(C(C)Nc3nc(-c4ccc(F)cc4)cs3)nc3cc(Cl)c(Cl)cc32)cc1 (configuration not stated) | 2 | 35* | -20 | . | -10 | 30*
Cc1ccc(OCc2nnc(SCC(=O)Nc3nccs3)n2-c2ccccc2)cc1C | 9 | 35* | -4 | 75* | -2 | 15
CCOC(=O)C1=C(C)N=c2s/c(=C3/C(=O)Nc4ccccc43)c(=O)n2C1c1ccc(C)cc1 (configuration not stated) | 2 | 118* | -19 | 47 | -3 | 69*
Cc1cc(=O)oc(C)c1C(=O)OCC(=O)c1ccc(Cl)cc1 | 0 | -9 | 26 | 16 | -34 | .
COC(=O)C1=C(C)N(Cc2ccccc2)C(=NCc2cccc(Cl)c2)N[C@H]1c1cccc(F)c1 | 19 | 45* | -7 | . | 2 | 19
